Reference: ChEMBL document CHEMBL1938286, “A concise synthesis of viscolin, and its anti-inflammatory effects through the suppression of iNOS, COX-2, ERK phosphorylation and proinflammatory cytokines expressions” (Eur J Med Chem, 2012)
Calls of active or inactive are those of the source. The calls are words filed in the database; no cut-off is given here.

Legend:
[1] = tested on: Mus musculus; assay: Down regulation of COX-2 protein expression in carrageenan-stimulated ICR mouse at 10 mg/kg, ip measured after 5 hrs by Western blot analysis; assay type: functional; details: route intraperitoneal
Method in brief: (§1)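 Male ICR mice (18–25 g, n = 6 per group) received intraplantar carrageenan. Paw tissue was taken 5 h after carrageenan. Lysates were made in RIPA buffer and 30 µg protein run on SDS-PAGE/PVDF immunoblot with ECL detection. Band intensities were quantified relative to the carrageenan-alone group across three independent experiments.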

[2] = tested on: Mus musculus; assay: Antiinflammatory activity in carrageenan-stimulated ICR mouse assessed as decrease in neutrophil number at 8 mg/kg, ip measured after 5 hrs; assay type: functional, organism-based; parameters: dose 8 mg/kg
Method in brief: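 Male ICR mice were dosed 30 min before intraplantar carrageenan, and paw biopsies were taken 5 h later. Tissue was fixed in Dietric solution for 1 week at room temperature, dehydrated in graded ethanol and paraffin-embedded. 7-thickness sections were stained with hematoxylin–eosin or Van Gieson and examined by light microscopy.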

[3] = tested on: Mus musculus; assay: Antiinflammatory activity in carrageenan-stimulated ICR mouse assessed as reduction in iNOS immunoreactive cells at 8 mg/kg, ip measured after 5 hrs; assay type: functional, organism-based; parameters: dose 8 mg/kg
[4] = tested on: Mus musculus; assay: Antiinflammatory activity in ICR mouse assessed as decrease in carrageenan-induced serum NO level at 10 mg/kg, ip measured after 5 hrs; assay type: functional, organism-based; parameters: dose 10 mg/kg
Method in brief: (§2)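 Male ICR mice (18–25 g, n = 6 per group). Carrageenan was injected intraplantar into the paw, with drug given 30 min beforehand. Serum was collected at the 5th hr. Nitrite was measured colorimetrically by Griess reaction, and TNF-α by commercial ELISA. Data are mean ± SEM.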

[5] = tested on: Mus musculus; assay: Antioxidant activity in carrageenan-stimulated ICR mouse assessed as increase in GPx activity at 10 mg/kg, ip measured after 5 hrs; assay type: functional; details: route intraperitoneal
Method in brief: (§3)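 Male ICR mice (n = 6 per group) received the drug 30 min before intraplantar carrageenan, and paw tissue was taken at the 5th hr. Total SOD was measured by inhibition of cytochrome c reduction, CAT by Aebi's method, and cytosolic GPx by Paglia–Valentine. Activities are in U/mg protein, given as mean ± SEM.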

[6] = tested on: Mus musculus; assay: Antioxidant activity in carrageenan-stimulated ICR mouse assessed as increase in CAT activity at 10 mg/kg, ip measured after 5 hrs; assay type: functional; details: route intraperitoneal; method in brief: as §3
[7] = tested on: Mus musculus; assay: Antioxidant activity in carrageenan-stimulated ICR mouse assessed as increase in SOD activity at 10 mg/kg, ip measured after 5 hrs; assay type: functional; details: route intraperitoneal; method in brief: as §3
[8] = tested on: Mus musculus; assay: Antiinflammatory activity in ICR mouse assessed as decrease in carrageenan-induced serum TNFalpha level at 10 mg/kg, ip measured after 5 hrs; assay type: functional, organism-based; parameters: dose 10 mg/kg; method in brief: as §2
[9] = tested on: Mus musculus; assay: Antiinflammatory activity in ICR mouse assessed as decrease in carrageenan-induced MDA level at 10 mg/kg, ip measured after 5 hrs; assay type: functional, organism-based; parameters: dose 10 mg/kg
Method in brief: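 Male ICR mice (n = 6 per group) were dosed 30 min before intraplantar carrageenan. MDA in the edematous paw tissue was determined at the 5th hr after carrageenan.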

[10] = tested on: Mus musculus; assay: Antiinflammatory activity in ICR mouse assessed as inhibition of carrageenan-induced hind paw edema at 10 mg/kg, ip; assay type: functional, organism-based; parameters: dose 10 mg/kg
[11] = tested on: Mus musculus; assay: Antiinflammatory activity in carrageenan-stimulated ICR mouse assessed as reduction in COX2 immunoreactive cells at 8 mg/kg, ip measured after 5 hrs; assay type: functional, organism-based; parameters: dose 8 mg/kg
[12] = tested on: Mus musculus; assay: Antiinflammatory activity in ICR mouse assessed as inhibition of carrageenan-induced hind paw edema at 10 mg/kg, ip measured after 4 hrs; assay type: functional, organism-based; parameters: dose 10 mg/kg
[13] = tested on: Mus musculus; assay: Down regulation of iNOS protein expression in carrageenan-stimulated ICR mouse at 10 mg/kg, ip measured after 5 hrs by Western blot analysis; assay type: functional; details: route intraperitoneal; method in brief: as §1

## COc1ccc2c(c1)c(CC(=O)O)c(C)n2C(=O)c1ccc(Cl)cc1 [INDOMETHACIN]
[1]
  Activity: 73.1%
[2]
  Activity: Active
[3]
  Activity: Active
[4]
  Activity: Active
[5]
  Activity: 10.45 U/mg
[6]
  Activity: 4.65 U/mg
[7]
  Activity: 3.85 U/mg
[8]
  Activity: Active
[9]
  Activity: Active
[10]
  Activity: Active
[11]
  Activity: Active
[12]
  Activity: Active
[13]
  Activity: 69.1%
